The source of these data is publication PMC2217204 (The Journal of General Physiology, 2000).

Molecules are shown by their SMILES. Like-named read-outs stand apart in the source and are kept apart here.

Assay [1] has as its target T1, KACh channel (Rattus norvegicus, UniProt P48548+P63251).
T1 sequence (P63251 1-501): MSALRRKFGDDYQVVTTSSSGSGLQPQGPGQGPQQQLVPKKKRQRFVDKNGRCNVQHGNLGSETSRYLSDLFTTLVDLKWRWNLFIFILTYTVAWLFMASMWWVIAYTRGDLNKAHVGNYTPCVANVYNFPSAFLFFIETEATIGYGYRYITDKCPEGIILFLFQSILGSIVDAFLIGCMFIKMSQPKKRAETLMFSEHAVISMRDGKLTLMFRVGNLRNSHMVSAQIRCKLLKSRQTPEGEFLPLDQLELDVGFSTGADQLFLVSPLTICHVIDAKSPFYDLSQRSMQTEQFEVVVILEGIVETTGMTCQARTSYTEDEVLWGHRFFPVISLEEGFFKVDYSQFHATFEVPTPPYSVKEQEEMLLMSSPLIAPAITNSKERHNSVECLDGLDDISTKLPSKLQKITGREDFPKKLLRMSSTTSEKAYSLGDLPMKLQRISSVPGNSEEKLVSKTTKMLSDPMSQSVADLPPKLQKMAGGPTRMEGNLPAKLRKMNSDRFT
T1 sequence (P48548 1-419): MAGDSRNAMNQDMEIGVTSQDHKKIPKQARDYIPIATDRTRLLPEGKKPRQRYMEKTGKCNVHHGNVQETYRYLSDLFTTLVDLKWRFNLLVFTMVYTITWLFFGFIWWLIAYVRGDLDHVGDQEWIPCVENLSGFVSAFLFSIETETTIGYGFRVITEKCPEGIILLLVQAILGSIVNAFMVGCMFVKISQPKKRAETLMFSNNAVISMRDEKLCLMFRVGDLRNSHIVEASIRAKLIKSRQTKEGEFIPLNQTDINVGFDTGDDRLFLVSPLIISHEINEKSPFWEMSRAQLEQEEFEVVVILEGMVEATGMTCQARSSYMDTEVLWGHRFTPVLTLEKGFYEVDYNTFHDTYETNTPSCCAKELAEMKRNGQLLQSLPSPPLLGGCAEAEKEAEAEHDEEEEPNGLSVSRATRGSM
In kind it is cell-based. The following applies: for inhibition of ATP-dependent gating, extracellular application: 5 μM in the pipette solution (extracellular), after 5 min, n = 4 each; for Hill coefficient of inhibition: ATP-modified KACh channels, inside-out.

Assay [2] addresses T1, KACh channel. As to the kind of experiment: βγ-activated KACh channels, atrial inside-out patches. In kind it is cell-based. The method, boiled down: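 Atrial inside-out patches at −60 mV in 140 mM KCl, pH 7.2, 24–26°C. Channels were activated by purified bovine βγ subunit applied to the cytoplasmic face. Linoleic or arachidonic acid (2 μM, sonicated into bath solution) was applied first, then 4 mM ATP was added. nPo was compared before and after ATP.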

The target in assay [3] is T1, KACh channel. It counts as cell-based. The following applies: 2 μM fatty acid applied with 30 μM PIP2.
In assay [4] the target is T2, KACh channels in hippocampal pyramidal neurons (Rattus norvegicus, UniProt P48550+P63251).
T2 sequence (P63251 1-501): T1 sequence (P63251 1-501)
T2 sequence (P48550 1-425): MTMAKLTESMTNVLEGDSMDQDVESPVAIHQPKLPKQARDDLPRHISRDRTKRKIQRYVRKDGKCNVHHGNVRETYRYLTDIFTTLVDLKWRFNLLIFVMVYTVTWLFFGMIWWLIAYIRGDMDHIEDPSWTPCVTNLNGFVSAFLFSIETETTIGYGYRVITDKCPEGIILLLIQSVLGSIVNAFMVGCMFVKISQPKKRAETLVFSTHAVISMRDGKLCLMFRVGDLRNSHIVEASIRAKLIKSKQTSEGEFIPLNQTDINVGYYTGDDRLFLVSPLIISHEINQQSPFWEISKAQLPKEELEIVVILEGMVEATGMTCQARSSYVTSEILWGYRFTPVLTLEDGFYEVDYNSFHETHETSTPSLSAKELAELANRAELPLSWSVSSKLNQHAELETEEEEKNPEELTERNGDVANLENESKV
As to the kind of experiment: ATP-dependent gating of KACh channel in hippocampal neurons, 5-HT as agonist. It counts as cell-based. The following applies: 2 μM with 100 μM GTP and 4 mM ATP, 10 μM 5-HT in pipette. The method, boiled down:
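Pyramidal neurons from the CA3 region of adult rat hippocampus. Slices ~500 μm thick were digested in 0.33 mg/ml trypsin at 30°C, then in DNase I, triturated, and settled onto coverslips. Inside-out patches were activated by 100 μM GTP, then 4 mM ATP was added. Open states were assessed from duration histograms and kinetic-scheme fits with one or two open states.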

Assay [5] has as its system K1 channel. Put plainly: ATP-activated background K1 channel, atrial inside-out patches. In kind it is cell-based, rat.
Assay [6] deals with KATP channel (Rattus norvegicus, UniProt P70673). As to the kind of experiment: KATP channel, inside-out patches from adult rat ventricular cells. In kind it is cell-based. The gist of the method:
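KATP channels that appeared on forming inside-out patches were tested with 5 μM arachidonic acid on the cytoplasmic side. In some patches channels were first allowed to run down, then briefly exposed to 3 mM ATP to reactivate them before fatty acid was applied. Recordings were at 24–26°C; 2 μM was also tested (n = 3).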

Assay [7] deals with T1, KACh channel. It counts as cell-based. The method, boiled down: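 Inside-out patches from cultured newborn-rat atrial cells, 10 μM ACh in pipette, −60 mV, 24–26°C. Channels were activated by 100 μM GTP in the bath, then 4 mM ATP was added, with free Mg2+ held at 0.5 mM. nPo from 1–2 min of recording. Open and closed times came from maximum-likelihood fits of idealized records to schemes with 2–3 closed and two open states, using patches with ≤4 open levels.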

Assay [8] addresses T1, KACh channel. It counts as cell-based. The note with it: 4 mM ATP with 100 μM GTP in pipette, 10 μM ACh, outside-out. The method, boiled down: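 Cultured atrial myocytes from 1-day-old rats; outside-out patches at −60 mV, 24–26°C. Pipette held […] 100 μM GTP, GTP plus 4 mM ATP, or these plus atrial cytosolic fraction (5 mg protein/ml). Symmetrical 140 mM KCl, 0.5 mM MgCl2, 5 mM EGTA, 10 mM HEPES, pH 7.2. nPo from 1–2 min of recording.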

Assay [9] concerns GIRK1/4. Put plainly: ATP-dependent gating of GIRK1/4 expressed in Xenopus oocytes, βγ-activated. It counts as cell-based. The following applies: βγ 50 nM. The method, boiled down:
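Xenopus oocytes injected with GIRK1 and GIRK4 cRNA (~0.5 ng/nl) and kept ~2 d at 19°C in Barth's solution. Vitelline membrane was removed before patching. Inside-out patches in 140 mM KCl, pH 7.2. Channel activity and open-time kinetics were assessed with ATP and fatty acid on the cytoplasmic side.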

[10] abbreviates: K 1/2 (effect on ATP-dependent gating of KACh channel), atrial inside-out patches, 100 μM GTP and 4 mM ATP, lipid 0.1, 1, 3, 10 and 30 μM, n = 3 each.

KATP channel, sequence (P70673 whole entry): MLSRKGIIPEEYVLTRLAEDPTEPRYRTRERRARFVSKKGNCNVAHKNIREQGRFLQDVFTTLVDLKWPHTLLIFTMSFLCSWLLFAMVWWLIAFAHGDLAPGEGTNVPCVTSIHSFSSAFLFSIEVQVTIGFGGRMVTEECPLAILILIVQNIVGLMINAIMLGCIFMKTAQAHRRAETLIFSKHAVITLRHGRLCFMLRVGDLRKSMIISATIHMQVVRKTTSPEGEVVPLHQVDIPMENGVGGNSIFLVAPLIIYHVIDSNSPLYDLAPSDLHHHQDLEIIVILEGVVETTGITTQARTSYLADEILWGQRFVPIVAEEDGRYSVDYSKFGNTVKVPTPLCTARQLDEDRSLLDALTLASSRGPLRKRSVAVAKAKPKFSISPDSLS
KATP channel, sequence (Q63563 whole entry partner): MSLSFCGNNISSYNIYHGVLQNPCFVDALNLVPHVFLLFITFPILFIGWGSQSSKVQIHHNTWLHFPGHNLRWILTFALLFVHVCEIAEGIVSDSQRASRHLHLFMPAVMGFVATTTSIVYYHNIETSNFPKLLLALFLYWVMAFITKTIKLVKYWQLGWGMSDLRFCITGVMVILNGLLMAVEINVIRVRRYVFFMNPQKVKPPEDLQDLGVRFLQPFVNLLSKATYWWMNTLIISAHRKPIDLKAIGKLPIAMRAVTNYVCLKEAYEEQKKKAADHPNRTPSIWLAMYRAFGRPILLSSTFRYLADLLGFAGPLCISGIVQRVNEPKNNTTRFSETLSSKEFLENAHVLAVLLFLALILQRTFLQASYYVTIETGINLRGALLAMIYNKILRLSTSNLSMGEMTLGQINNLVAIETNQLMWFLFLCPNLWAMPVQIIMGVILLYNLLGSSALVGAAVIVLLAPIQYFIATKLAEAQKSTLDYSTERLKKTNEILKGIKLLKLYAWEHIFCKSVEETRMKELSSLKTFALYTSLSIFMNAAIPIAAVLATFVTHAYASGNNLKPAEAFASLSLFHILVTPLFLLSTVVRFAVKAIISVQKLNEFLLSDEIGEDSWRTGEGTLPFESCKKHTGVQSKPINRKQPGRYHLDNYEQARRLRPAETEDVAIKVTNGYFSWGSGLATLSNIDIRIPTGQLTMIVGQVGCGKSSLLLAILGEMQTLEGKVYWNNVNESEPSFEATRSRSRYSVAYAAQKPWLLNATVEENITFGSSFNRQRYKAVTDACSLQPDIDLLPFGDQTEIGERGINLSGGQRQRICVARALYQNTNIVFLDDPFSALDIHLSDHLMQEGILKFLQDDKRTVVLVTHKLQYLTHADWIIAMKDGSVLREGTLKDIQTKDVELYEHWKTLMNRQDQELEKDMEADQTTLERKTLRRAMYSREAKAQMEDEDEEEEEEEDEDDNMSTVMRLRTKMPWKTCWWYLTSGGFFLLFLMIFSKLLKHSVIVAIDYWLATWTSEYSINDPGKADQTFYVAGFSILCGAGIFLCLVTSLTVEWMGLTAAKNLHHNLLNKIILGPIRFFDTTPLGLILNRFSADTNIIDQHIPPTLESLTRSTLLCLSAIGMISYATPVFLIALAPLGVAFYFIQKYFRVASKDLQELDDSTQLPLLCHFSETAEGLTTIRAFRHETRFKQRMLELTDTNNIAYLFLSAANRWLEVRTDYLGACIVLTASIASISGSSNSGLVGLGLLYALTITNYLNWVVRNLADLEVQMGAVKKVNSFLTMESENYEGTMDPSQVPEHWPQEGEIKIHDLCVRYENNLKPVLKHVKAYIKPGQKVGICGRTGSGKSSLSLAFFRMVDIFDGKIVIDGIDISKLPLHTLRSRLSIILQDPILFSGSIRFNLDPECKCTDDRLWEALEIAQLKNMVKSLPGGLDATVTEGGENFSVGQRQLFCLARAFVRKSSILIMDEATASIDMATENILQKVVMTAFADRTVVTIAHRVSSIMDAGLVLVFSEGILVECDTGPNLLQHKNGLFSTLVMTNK

Usually IC50 stands for the concentration that gives 50% inhibition. Low readings indicate inhibition by little substance, high ones a need for much substance. Turning to `CCCCC/C=C\C/C=C\CCCCCCCC(=O)O` [Linoleic acid [18:2 (n-6)], Linoleic acid], the “inhibition of ATP-dependent gating, extracellular application” value in assay [1] is reported as “did not inhibit”. For the same compound, the “Hill coefficient of inhibition” value in [1] is given as around 2. Further, the IC50 was 1200 ± 200 nM in [1] (setting [10]); 1600 ± 400 nM in [1] (K 1/2 for inhibition, pipette solution 70 mM K+, n = 3); 1500 ± 300 nM in assay [1] (K 1/2 for inhibition, pipette solution 140 mM K+, n = 3); 1700 ± 400 nM in assay [1] (K 1/2 for inhibition, pipette solution 210 mM K+, n = 3). Further, in [2] (βγ-activated channels exposed to 2 μM fatty acid first, n = 5), the “increase in channel activity on further addition of 4 mM ATP” value came out at 1.3 ± 0.1 fold. In [3], the “effect on PIP2-dependent gating of KACh channel” value is recorded as “inhibited”. Moreover, the “open time constant (one open state)” value in assay [4] worked out at 1.0 ± 0.1 ms. Further, the “influence on K1 channel kinetics” value in assay [5] (linoleic acid 2 μM (n = 3), cytosolic fraction 5 mg protein/ml (n = 2), lipid fraction (n = 2)) was “failed to significantly influence”. In assay [6] (5 μM, during channel rundown), the “inhibition of KATP channel activity” value is on record as “near maximal inhibition”.
On to `Nc1ncnc2c1ncn2[C@@H]1O[C@H](COP(=O)(O)OP(=O)(O)OP(=O)(O)O)[C@@H](O)[C@H]1O` [ATP], for which the “increase in nPo” value in assay [7] (4 mM ATP added to GTP, inside-out patches) is “approximately fivefold increase”. In addition, the “mean closed time of long closings (C1)” value in assay [7] (4 mM ATP, inside-out patches) came to 62 ms. The “Hill coefficient of [ATP]–nPo relationship” value in assay [7] (n = 3) stood at 1.9 ± 0.2. In addition, the “activation of K1 channel” value in assay [5] (4 mM ATP in bath, inside-out atrial patch) is on record as “quickly activated”. For the same compound, in [8], the “channel activity (nPo) with ATP versus without” value is reported as “approximately fivefold higher”.
The term inhibition denotes the change of the read-out against control, counted positive when it falls. In the case of `CCCCC/C=C\C/C=C\C/C=C\C/C=C\CCCC(=O)O` [Arachidonic acid [20:4 (n-6)], Arachidonic acid], the “KACh open time constant after fatty acid” value in assay [1] (2 μM AA with GTP and 4 mM ATP, atrial patch also containing K1 channel) was determined as 1.0 ± 0.1 ms. Besides, in assay [1], the “inhibition of ATP-dependent gating, extracellular application” value is listed as “did not inhibit” and the “Hill coefficient of inhibition” value was around 2. In [1] (setting [10]), this compound yielded a half-maximal inhibitory concentration (IC50) of 1700 ± 200 nM. The “voltage dependence of the effect” value in assay [1] (channel activity at different membrane potentials (Fig. 10 B)) is “voltage-insensitive”. 1500 nM corresponded to half-maximal inhibition in assay [2] (IC50). For the same compound, the “effect on ATP-induced changes in GIRK1/4 channel kinetics” value in assay [9] is on record as “blocked”. Also, in [5] (2 or 5 μM AA, ATP-activated, n = 3 each, listed as AA), the “effect on K1 channel” value is recorded as “no effect”. Also, the “KATP channel inhibition in the presence of PIP2” value in assay [6] (5 μM AA with PIP2 present, listed as AA) is reported as “ineffective”. Besides, the “inhibition of KATP channels reactivated by ATP after rundown” value in assay [6] (brief exposure to 3 mM ATP, n = 4, listed as AA) is reported as “quick inhibition”. Further, in assay [6] (read-out: inhibition of KATP channel activity), the inhibition at 2 µM came out at 62 ± 12%.
